The M2OR odorant receptor database

Legend:
Details in all cases: stereoisomer not certain
O14A2 I133V = tested on: T1, O14A2 I133V
T1 sequence (whole entry): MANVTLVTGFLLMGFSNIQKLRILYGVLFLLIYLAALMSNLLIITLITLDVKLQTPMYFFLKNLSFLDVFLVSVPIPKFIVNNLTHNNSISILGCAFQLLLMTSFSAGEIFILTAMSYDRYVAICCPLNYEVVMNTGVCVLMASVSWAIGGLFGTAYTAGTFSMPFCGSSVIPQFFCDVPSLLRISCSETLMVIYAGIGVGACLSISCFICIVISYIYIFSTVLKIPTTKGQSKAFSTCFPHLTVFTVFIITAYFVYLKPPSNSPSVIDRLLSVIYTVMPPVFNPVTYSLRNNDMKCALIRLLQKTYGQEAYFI
Outline: (§1)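 Each receptor–molecule pair is labelled responsive or non-responsive (inactive) according to whether the original authors judged the measured signal statistically different from baseline. The data were taken from the main text and supplementary material of published papers and checked for typos and inconsistencies. Assay methods differed by source, with transient luciferase assays in mammalian cell lines being common.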

O14CZ = tested on: T2, O14CZ
T2 sequence (whole entry): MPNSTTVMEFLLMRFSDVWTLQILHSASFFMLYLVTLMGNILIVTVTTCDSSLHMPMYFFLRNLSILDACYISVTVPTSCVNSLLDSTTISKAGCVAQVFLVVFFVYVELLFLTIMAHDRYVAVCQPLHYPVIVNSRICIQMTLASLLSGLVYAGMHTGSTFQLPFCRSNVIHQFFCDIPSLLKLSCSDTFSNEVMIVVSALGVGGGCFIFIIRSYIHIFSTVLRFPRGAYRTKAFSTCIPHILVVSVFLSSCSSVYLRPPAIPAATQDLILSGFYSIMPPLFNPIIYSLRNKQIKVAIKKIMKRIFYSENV
Outline: as §1

O14I1 V36A D50N Y216C = tested on: T3, O14I1 V36A D50N Y216C
T3 sequence (whole entry): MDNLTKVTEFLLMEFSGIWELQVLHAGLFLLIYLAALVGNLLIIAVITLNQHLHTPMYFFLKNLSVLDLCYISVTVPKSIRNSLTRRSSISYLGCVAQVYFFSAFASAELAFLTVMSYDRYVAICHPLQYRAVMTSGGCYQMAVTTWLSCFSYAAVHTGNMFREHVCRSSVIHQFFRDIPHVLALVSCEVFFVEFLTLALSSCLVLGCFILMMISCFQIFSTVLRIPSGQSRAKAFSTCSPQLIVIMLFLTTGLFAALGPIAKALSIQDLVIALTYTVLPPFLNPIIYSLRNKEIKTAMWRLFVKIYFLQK
Outline: as §1

O14J1 N3Y = tested on: T4, O14J1 N3Y
T4 sequence (whole entry): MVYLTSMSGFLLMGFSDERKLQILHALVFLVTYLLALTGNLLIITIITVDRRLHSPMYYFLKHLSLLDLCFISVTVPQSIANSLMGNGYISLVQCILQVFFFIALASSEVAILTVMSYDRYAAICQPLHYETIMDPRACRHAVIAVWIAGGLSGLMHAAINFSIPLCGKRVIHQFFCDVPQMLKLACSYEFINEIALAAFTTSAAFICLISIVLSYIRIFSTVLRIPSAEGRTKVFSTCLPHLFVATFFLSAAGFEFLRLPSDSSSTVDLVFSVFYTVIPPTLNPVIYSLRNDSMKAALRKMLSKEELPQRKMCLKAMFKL
Outline: as §1

O14K1 D119Y = tested on: T5, O14K1 D119Y
T5 sequence (whole entry): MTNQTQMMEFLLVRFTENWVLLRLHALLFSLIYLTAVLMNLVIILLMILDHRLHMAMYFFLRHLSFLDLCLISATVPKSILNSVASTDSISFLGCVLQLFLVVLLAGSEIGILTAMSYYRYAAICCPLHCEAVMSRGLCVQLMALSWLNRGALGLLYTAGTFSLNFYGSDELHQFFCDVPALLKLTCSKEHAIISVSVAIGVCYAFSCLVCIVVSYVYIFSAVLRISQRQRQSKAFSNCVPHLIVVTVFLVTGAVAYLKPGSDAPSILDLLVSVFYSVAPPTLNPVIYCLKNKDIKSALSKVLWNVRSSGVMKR
Outline: as §1

O2A25 = tested on: T6, O2A25
T6 sequence (whole entry): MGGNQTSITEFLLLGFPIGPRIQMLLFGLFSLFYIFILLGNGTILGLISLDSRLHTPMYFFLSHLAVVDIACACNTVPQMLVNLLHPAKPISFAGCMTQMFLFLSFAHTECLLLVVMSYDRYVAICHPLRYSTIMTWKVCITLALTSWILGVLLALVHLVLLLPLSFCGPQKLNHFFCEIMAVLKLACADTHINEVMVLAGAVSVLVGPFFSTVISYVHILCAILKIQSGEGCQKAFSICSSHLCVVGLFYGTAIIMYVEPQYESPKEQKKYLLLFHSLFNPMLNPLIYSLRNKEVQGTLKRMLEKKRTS
Outline: as §1

O2AE1 = tested on: T7, O2AE1
T7 sequence (whole entry): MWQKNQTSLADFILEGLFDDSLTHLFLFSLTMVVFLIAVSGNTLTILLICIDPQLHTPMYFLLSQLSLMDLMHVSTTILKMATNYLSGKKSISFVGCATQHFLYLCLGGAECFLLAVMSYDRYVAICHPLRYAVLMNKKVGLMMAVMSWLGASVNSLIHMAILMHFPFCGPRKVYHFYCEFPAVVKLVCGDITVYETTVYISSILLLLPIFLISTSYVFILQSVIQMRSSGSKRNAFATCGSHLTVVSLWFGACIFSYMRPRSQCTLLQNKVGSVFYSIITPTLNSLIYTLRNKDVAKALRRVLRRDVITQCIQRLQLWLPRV
Outline: as §1

O2AJ1 = tested on: T8, O2AJ1
T8 sequence (whole entry): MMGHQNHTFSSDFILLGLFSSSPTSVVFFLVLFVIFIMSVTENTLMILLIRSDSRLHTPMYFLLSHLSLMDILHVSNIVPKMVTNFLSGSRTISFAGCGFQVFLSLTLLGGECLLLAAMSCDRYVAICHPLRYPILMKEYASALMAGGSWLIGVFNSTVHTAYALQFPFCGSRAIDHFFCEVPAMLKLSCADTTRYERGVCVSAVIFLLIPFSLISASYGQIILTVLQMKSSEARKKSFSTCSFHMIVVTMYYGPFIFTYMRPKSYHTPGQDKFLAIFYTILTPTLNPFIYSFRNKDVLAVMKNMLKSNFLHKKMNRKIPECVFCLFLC
Outline: as §1

O2AK2 S99N = tested on: T9, O2AK2 S99N
T9 sequence (whole entry): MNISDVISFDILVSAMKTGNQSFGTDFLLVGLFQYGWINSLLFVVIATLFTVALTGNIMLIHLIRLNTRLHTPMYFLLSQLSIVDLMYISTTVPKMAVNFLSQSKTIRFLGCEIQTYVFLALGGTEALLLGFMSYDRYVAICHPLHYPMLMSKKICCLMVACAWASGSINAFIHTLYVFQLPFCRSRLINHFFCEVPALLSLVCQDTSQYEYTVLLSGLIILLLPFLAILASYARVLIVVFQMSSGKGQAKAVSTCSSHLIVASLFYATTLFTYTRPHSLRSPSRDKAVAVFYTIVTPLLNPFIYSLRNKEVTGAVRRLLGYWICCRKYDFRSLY
Outline: as §1

O1440 = tested on: T10, O1440
T10 sequence (whole entry): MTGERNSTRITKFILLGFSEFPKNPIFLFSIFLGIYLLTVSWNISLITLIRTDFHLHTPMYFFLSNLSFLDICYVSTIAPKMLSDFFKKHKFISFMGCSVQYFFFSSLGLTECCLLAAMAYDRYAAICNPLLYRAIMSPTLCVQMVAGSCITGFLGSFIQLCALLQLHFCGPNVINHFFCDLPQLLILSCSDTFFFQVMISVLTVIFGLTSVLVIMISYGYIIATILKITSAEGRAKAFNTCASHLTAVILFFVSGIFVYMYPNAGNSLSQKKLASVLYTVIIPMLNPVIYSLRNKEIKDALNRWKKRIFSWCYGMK
Outline: as §1

Measured: odorant receptor agonist call

CC1=C(O)C(=O)C(C)O1 (stereo not given)
not listed: O1440
inactive: all other assays above

CCCCCCCC(=O)CCCCCCC
inactive: O1440

CC1CCCCCCCCCCCCC(=O)C1 (stereo not given)
active: O1440

c1ccc2ncccc2c1
active: O2A25

CC1CC=CCCCCCCCCC(=O)C1 (stereo not given)
active: O1440

CC(=O)c1c(C)c([N+](=O)[O-])c(C(C)(C)C)c([N+](=O)[O-])c1C
active: O1440

O=C1CCCCCCCCCC1
inactive: O1440

CC1=C(O)C(=O)OC1C (stereo not given)
not listed: O1440
inactive: all other assays above

CC1CCCCCCCCCCCC(=O)C1 (stereo not given)
active: O1440

CCCCCCCCCCCCCC(C)=O
active: O1440

CCC1OC(C)=C(O)C1=O (stereo not given)
not listed: O1440
inactive: all other assays above

C1CCCCCCCCCCCCCC1
inactive: O1440

O=C1CCCCCCCCCCCCCC1
active: O1440

O=C1CCCCCCC=CCCCCCCC1
active: O1440

O=C1C=CCCCCCCCCCCCCO1
active: O1440

CC1=NC(C)C(C)S1 (stereo not given)
not listed: O1440
inactive: all other assays above

O=C1CCCC=CCCCCCCCCCC1
active: O1440

OC1CCCCCCCCCCCCCC1
active: O1440

CCC1OC(=O)C(O)=C1C (stereo not given)
not listed: O1440
inactive: all other assays above

O=C1CCCCCC=CCCCCCCCCO1
active: O1440

CCCC(S)CCOC(C)=O (stereo not given)
not listed: O1440
inactive: all other assays above

CCCCCCC=CCCC=O
not listed: O2AJ1 | O1440
inactive: all other assays above

CC1C(C)(C)C2=C(C(=O)CCC2)C1(C)C (stereo not given)
active: O1440

Cc1cnc(C)c(C)n1
not listed: O1440
inactive: all other assays above

CCC(=O)OCC(C)(C)OC(C)C1CCCC(C)(C)C1 (stereo not given)
inactive: O1440

CC1CC=CCCCCCCCCCC(=O)C1 (stereo not given)
active: O1440

O=C1CCCCCCCCC1
inactive: O1440
